Experimental data reported in ChEMBL document CHEMBL1126624, “Design, synthesis, and pharmacology of 3-substituted sodium azulene-1-sulfonates and related compounds: non-prostanoid thromboxane A2 receptor antagonists” (J Med Chem, 1993).

Assays:
[1] = species: Rattus norvegicus; assay: Inhibition of U-46619 (3x10E-8 M) induced contraction in rat thoracic aorta; format: functional, organism-based
Outline: (§1)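 Aortic rings were held under 1.0 g resting tension and gassed with 95% O₂/5% CO₂. After 1 h equilibration, 3×10⁻⁸ M U-46619 was added; once tension stabilised, compound was added cumulatively. The concentration giving 50% relaxation of the maximal U-46619 tension was derived by regression. Values are mean ± SEM from three dose groups of four preparations.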

[2] = Selectivity index for the difference between the IC50 values in the aggregation and contraction assay; format: functional
Outline: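 Index compares IC₅₀ values from U-46619-induced rabbit aorta contraction with those from rabbit platelet-rich plasma aggregation. For aggregation, citrated carotid blood from male New Zealand rabbits (2.0–2.5 kg) gave PRP. PRP was pre-warmed 2 min at 37 °C, given compound for 2 min, then U-46619, with turbidimetric read-out. Each IC₅₀ is mean ± SEM by regression, from three dose groups of four preparations.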

[3] = tested on: Thromboxane A2 receptor (Oryctolagus cuniculus); assay: Selectivity index for the TXA2 t-receptor was the difference between the IC50 values in the aggregation and contraction assay
[4] = species: Oryctolagus cuniculus; assay: Compound was tested for agonist activity on rabbit aorta; format: functional
Outline: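 Rabbit aortic strips were exposed to compound alone at 10⁻⁵ M to test for partial agonism. Tension is expressed relative to the response to 40 mM KCl, which is set at 100.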

[5] = species: Oryctolagus cuniculus; assay: Compound was tested for agonist activity on rabbit PRP; format: functional
Outline: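 Rabbit platelet-rich plasma was exposed to compound alone at 10⁻⁴ M to test for partial agonism. Response is expressed relative to the response to 0.1 μM U-46619, which is set at 100.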

[6] = species: Homo sapiens; assay: Effect on TXB2 formation of human platelets; format: functional, organism-based
Outline: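 Washed human platelets were sonicated in 50 mM phosphate buffer (pH 7.4) with 1 mM EDTA. They were preincubated with compound and 1 mM GSH for 5 min at 37 °C, then given [1-¹⁴C]arachidonic acid for 5 min. Eicosanoids were extracted and separated by TLC, and TXB₂ radioactivity was counted. IC₅₀ was derived by regression.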

[7] = species: Oryctolagus cuniculus; assay: Displacement of specific binding of [3H]SQ-29,548 to rabbit gel-filtered platelets; format: functional
[8] = species: Rattus norvegicus; assay: Compound was tested for the inhibition U-46619 (3 x10 E -8 M) induced contraction against in rat thoracic aorta; format: functional, organism-based; outline: as §1
[9] = Rattus norvegicus, Thoracic aorta

SMILES | IC50 [1, 9] [µM] | other results
CCCCc1cc(S(=O)(=O)NCCc2ccc(OCC(=O)O)cc2)c2cc(C(C)C)cccc1-2 | 32 | –
Cc1cc(S(=O)(=O)NCCc2ccc(OCC(=O)O)cc2)c2cc(C(C)C)cccc1-2 | 120 | –
Cc1cc(S(=O)(=O)NCCc2ccc(OCC(=O)O)cc2)c2ccc(C(C)C)ccc1-2 | 84 | –
CCc1cc(S(=O)(=O)NCCc2ccc(OCC(=O)O)cc2)c2cc(C(C)C)cccc1-2 | 56 | –
CCc1cc(S(=O)(=O)NCCc2ccc(OCC(=O)O)cc2)c2cccccc1-2 | 56 | –
O=C(O)c1cc(CCNS(=O)(=O)c2ccccc2)c2cccccc1-2 | 21 | –
CC(C)c1ccc2c(CC/C=C/CCNS(=O)(=O)c3ccccc3)cc(C(=O)O)c-2cc1 (stereo in doubt; 39) | – | IC50 [1]: 0.052 µM
Cc1cc(S(=O)(=O)NCCc2ccc(OCC(=O)O)cc2)c2cccccc1-2 | 190 | –
COc1ccccc2c(S(=O)(=O)NCCc3ccc(OCC(=O)O)cc3)cc(C)c1-2 | 190 | –
CCCc1cc(S(=O)(=O)NCCc2ccc(OCC(=O)O)cc2)c2ccc(C(C)C)ccc1-2 | 50 | –
CCCCc1cc(S(=O)(=O)NCCc2ccc(OCC(=O)O)cc2)c2ccc(C(C)C)ccc1-2 | 19 | –
CCCCc1cc(S(=O)(=O)NCCc2ccc(OCC(=O)O)cc2)c2cccccc1-2 | 55 | –
CC(C)c1cc(S(=O)(=O)NCCc2ccc(OCC(=O)O)cc2)c2cccccc1-2 | 160 | –
CC(C)c1ccc2c(CC/C=C/CCNS(=O)(=O)c3ccccc3)cc(C(=O)O)c-2cc1 (stereo in doubt; 40) | – | IC50 [1]: 0.46 µM
CC(C)c1ccc2c(/C=C/C(=O)O)cc(CCCCNS(=O)(=O)c3ccccc3)c-2cc1 | 21 | –
CCc1cc(S(=O)(=O)NCCc2ccc(OCC(=O)O)cc2)c2ccc(C(C)C)ccc1-2 | 65 | –
CCCc1cc(S(=O)(=O)NCCc2ccc(OCC(=O)O)cc2)c2cc(C(C)C)cccc1-2 | 45 | –
CC(C)c1cccc2c(CCNS(=O)(=O)c3ccccc3)cc(C(=O)O)c-2c1 | 15 | –
CCc1cc(S(=O)(=O)NCCc2ccc(OCC(=O)O)cc2)c2cc(C(C)C)ccc(OC)c1-2 | 120 | –
CC(C)c1ccc2c(C(C)C)cc(S(=O)(=O)NCCc3ccc(OCC(=O)O)cc3)c-2cc1 | 25 | –
CCc1cc(S(=O)(=O)NCCc2ccc(OCC(=O)O)cc2)c2ccccc(OC)c1-2 | 110 | –
COc1ccc(S(=O)(=O)NCCCCc2cc(S(=O)(=O)[O-])c3ccc(C(C)C)ccc2-3)cc1.[Na+] | – | Selectivity index [3]: 660; IC50 [6]: > 100 µM; Agonist activity [4]: 0; Agonist activity [5]: 0; IC50 [8]: 0.0032 µM
CC(C)c1ccc2c(CCNS(=O)(=O)c3ccccc3)cc(C(=O)O)c-2cc1 | 60 | –
CCCc1cc(S(=O)(=O)NCCc2ccc(OCC(=O)O)cc2)c2cccccc1-2 | 77 | –

The next lines start with results.

IC50 [1, 9] [µM] | SMILES | other results
0.018 | O=C(O)c1cc(CCCCCCCNS(=O)(=O)c2ccccc2)c2cccccc1-2 | –
0.84 | O=C(O)c1cc(CCCCCNS(=O)(=O)c2ccccc2)c2cccccc1-2 | –
0.93 | CC(C)c1cccc2c(CCCCCCCNS(=O)(=O)c3ccccc3)cc(C(=O)O)c-2c1 | –
0.92 | CC(C)c1cccc2c(CCCCCCNS(=O)(=O)c3ccccc3)cc(C(=O)O)c-2c1 | –
0.12 | CC(C)c1ccc2c(CCCCCNS(=O)(=O)c3ccccc3)cc(C(=O)O)c-2cc1 | –
1.1 | CC(C)c1ccc2c(CCCCNS(=O)(=O)c3ccc(F)cc3)cc(C(=O)O)c-2cc1 | –
2.6 | CC(C)c1cccc2c(CCCCCNS(=O)(=O)c3ccccc3)cc(C(=O)O)c-2c1 | –
1.5 | O=C(O)COc1ccc(CCNS(=O)(=O)c2ccccc2)cc1 [SULOTROBAN] | Selectivity index [2]: 5
0.07 | CC(C)c1ccc2c(CCCCNS(=O)(=O)c3ccccc3)cc(C(=O)O)c-2cc1 | Selectivity index [2]: > 63
0.14 | CC(C)c1ccc2c(C(=O)O)cc(-c3cccc(CCNS(=O)(=O)c4ccccc4)c3)c-2cc1 | –
0.038 | O=C(O)c1cc(CCCCCCCCNS(=O)(=O)c2ccccc2)c2cccccc1-2 | –
1.6 | CC(C)c1ccc2c(CCCCNS(=O)(=O)c3cccc(C(F)(F)F)c3)cc(C(=O)O)c-2cc1 | –
7.4 | CC(C)c1cccc2c(CCCNS(=O)(=O)c3ccccc3)cc(C(=O)O)c-2c1 | –
0.14 | O=C(O)c1cc(CCCCCCNS(=O)(=O)c2ccccc2)c2cccccc1-2 | –
0.017 | CC(C)c1ccc2c(CCCCNS(=O)(=O)c3ccccc3)cc(S(=O)(=O)[O-])c-2cc1.[Na+] | Selectivity index [3]: > 91; Agonist activity [4]: 0; Agonist activity [5]: 0
0.0009 | CC(C)c1ccc2c(CCCCNS(=O)(=O)c3ccc(Cl)cc3)cc(S(=O)(=O)[O-])c-2cc1.[Na+] | Selectivity index [3]: 378; IC50 [6]: > 100 µM; IC50 [7]: 0.014 µM; Agonist activity [4]: 0; Agonist activity [5]: 0
3.1 | CC(C)c1cccc2c(CCCCNS(=O)(=O)c3ccccc3)cc(C(=O)O)c-2c1 | –
0.0053 | CC(C)c1ccc2c(CCCCNS(=O)(=O)c3ccc(Cl)cc3)cc(C(=O)O)c-2cc1 | Selectivity index [2]: > 667
0.3 | CC(C)c1ccc2c(CCCCNS(=O)(=O)c3ccccc3)cc(CC(=O)O)c-2cc1 | –
4.8 | CC(C)c1ccc2c(CCCNS(=O)(=O)c3ccccc3)cc(C(=O)O)c-2cc1 | –
4.8 | O=C(O)c1cc(CCCNS(=O)(=O)c2ccccc2)c2cccccc1-2 | –
0.57 | O=C(O)c1cc(CCCCNS(=O)(=O)c2ccccc2)c2cccccc1-2 | –
0.12 | CC(C)c1ccc2c(CCCCCCCNS(=O)(=O)c3ccccc3)cc(C(=O)O)c-2cc1 | –
0.16 | COc1ccc(S(=O)(=O)NCCCCc2cc(C(=O)O)c3ccc(C(C)C)ccc2-3)cc1 | Selectivity index [3]: > 233; Agonist activity [4]: 0; Agonist activity [5]: 0
